The source of these data is ChEMBL document CHEMBL2157911, “Synthesis and biological evaluation of a series of podophyllotoxins derivatives as a class of potent antitubulin agents” (Bioorg Med Chem, 2012).

Experiment [1] relates to HepG2. Briefly: Cytotoxicity against human HepG2 cells after 48 hrs. In kind it is functional, cell-based. The following applies: HepG2, 48 h. In outline:
(§1)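 Cells were grown in RPMI 1640 with 10% fetal serum, 2 mM L-glutamine, […], penicillin and streptomycin. Log-phase cells were seeded, left 24 h at 37 °C/5% CO2 to attach, then exposed to 0–100 µM compound for 48 h (DMSO <0.1%), five wells per concentration.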

For experiment [2], the system named is HeLa. As to the kind of experiment: Cytotoxicity against human HeLa cells after 48 hrs. In kind it is functional, cell-based. The method in brief: as §1
The test system of experiment [3] is K562. As to the kind of experiment: Cytotoxicity against human K562 cells after 48 hrs. The format is functional, cell-based. The following applies: K562, 48 h. In outline: as §1
The test system of experiment [4] is SGC-7901. As to the kind of experiment: Cytotoxicity against human SGC7901 cells after 48 hrs. The format is functional, cell-based. The following applies: SGC-7901, 48 h. In outline:
as §1

Experiment [5] is described as follows: Inhibition of goat brain tubulin polymerization after 30 mins. Set-up: species or system Capra hircus. In outline: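 Goat brain tubulin was purified by two polymerization–depolymerization cycles. Tubulin (10 µM) was incubated with compound at 0, 10, 20, 40 or 60 µM in buffer containing 20% glycerol and […] at 37 °C, then cooled to 0 °C. Assembly was followed turbidimetrically in a fluorescence plate reader.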

Regarding `CCCN(CCC)/C(CCO[C@@H]1c2cc3c(cc2[C@@H](c2cc(OC)c(OC)c(OC)c2)[C@H]2C(=O)OC[C@@H]21)OCO3)=N/S(C)(=O)=O`, the IC50 in experiment [1] worked out at 2140 nM; in experiment [2] it was 2.63 µM; in experiment [3] it was 2.96 µM; in experiment [4] it was 2.87 µM.

As to `COc1cc([C@@H]2c3cc4c(cc3[C@@H](OCC/C(=N\S(C)(=O)=O)NCc3ccccc3)[C@H]3COC(=O)[C@H]23)OCO4)cc(OC)c1OC`, the half-inhibitory concentration (IC50) in experiment [1] came to 17900 nM; in experiment [2], 11.2 µM; in experiment [3] it was 12.1 µM; in experiment [4], 19.2 µM.

In the case of `COc1cc([C@@H]2c3cc4c(cc3[C@@H](OCC/C(=N\S(C)(=O)=O)N3CCCCC3)[C@H]3COC(=O)[C@H]23)OCO4)cc(OC)c1OC`, the IC50 is 57100 nM in experiment [1], 10.4 µM in experiment [2], 9.01 µM in experiment [3] and 18.2 µM in experiment [4].

For the molecule `COc1cc([C@@H]2c3cc4c(cc3[C@@H](OCC/C(=N\S(C)(=O)=O)N3CCCC3)[C@H]3COC(=O)[C@H]23)OCO4)cc(OC)c1OC`, the IC50 was found to be 20800 nM in experiment [1], 5.99 µM in experiment [2], 8.34 µM in experiment [3] and 11.2 µM in experiment [4].

Regarding `COc1cc([C@@H]2c3cc4c(cc3[C@@H](OCC/C(=N\S(C)(=O)=O)N(C3CCCCC3)C3CCCCC3)[C@H]3COC(=O)[C@H]23)OCO4)cc(OC)c1OC`, the half-inhibitory concentration (IC50) in experiment [1] was found to be 1950 nM; in experiment [2], 4.33 µM; in experiment [3], 2.61 µM; in experiment [4], 3.21 µM.

As for `COc1cc([C@@H]2c3cc4c(cc3[C@@H](OCC/C(N)=N\S(C)(=O)=O)[C@H]3COC(=O)[C@H]23)OCO4)cc(OC)c1OC`, the IC50 in experiment [1] turned out to be 2870 nM; in experiment [2], 3.75 µM; in experiment [3] it was 3.48 µM; in experiment [4], 4.31 µM.

Regarding `COc1cc([C@@H]2c3cc4c(cc3[C@@H](OCC/C(=N\S(C)(=O)=O)N(C)C)[C@H]3COC(=O)[C@H]23)OCO4)cc(OC)c1OC`, the 50% inhibitory concentration (IC50) amounted to 4170 nM in experiment [1], 2.58 µM in experiment [2], 5.18 µM in experiment [3] and 3.71 µM in experiment [4].

Take `COc1cc2c(c(OC)c1OC)-c1ccc(OC)c(=O)cc1[C@@H](NC(C)=O)CC2` [COLCHICINE]: the concentration for half-maximal inhibition (IC50) came to 20 nM in experiment [1], 0.1 µM in experiment [2], 0.55 µM in experiment [3] and 0.05 µM in experiment [4].

In the case of `COc1cc([C@@H]2c3cc4c(cc3[C@H](O)[C@H]3COC(=O)[C@H]23)OCO4)cc(OC)c1OC` [PODOFILOX], the half-maximal inhibitory concentration (IC50) in experiment [5] is 24 µM; in experiment [1] it was 510 nM; in experiment [2], 0.14 µM; in experiment [3], 4.51 µM; in experiment [4], 0.34 µM.

One may read the IC50 as the concentration that gives 50% inhibition.
